Assay outcomes as filed in PubChem.
M4 antag = CHRM4 antagonism in calcium assay; P08173; CHO-hM4 cells, ACh EC80, Fluo-8 calcium fluorescence; inhibition, % at 3 µM; actives 0.73% (n = 360,000);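 active means inhibition above its plate's cutoff, the mean inhibition of sample wells plus 3 SD, cut at about 27% in these data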;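 further: 0% = acetylcholine EC80 with DMSO and 100% = DMSO without agonist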
Target sequence (P08173 whole entry, looked up): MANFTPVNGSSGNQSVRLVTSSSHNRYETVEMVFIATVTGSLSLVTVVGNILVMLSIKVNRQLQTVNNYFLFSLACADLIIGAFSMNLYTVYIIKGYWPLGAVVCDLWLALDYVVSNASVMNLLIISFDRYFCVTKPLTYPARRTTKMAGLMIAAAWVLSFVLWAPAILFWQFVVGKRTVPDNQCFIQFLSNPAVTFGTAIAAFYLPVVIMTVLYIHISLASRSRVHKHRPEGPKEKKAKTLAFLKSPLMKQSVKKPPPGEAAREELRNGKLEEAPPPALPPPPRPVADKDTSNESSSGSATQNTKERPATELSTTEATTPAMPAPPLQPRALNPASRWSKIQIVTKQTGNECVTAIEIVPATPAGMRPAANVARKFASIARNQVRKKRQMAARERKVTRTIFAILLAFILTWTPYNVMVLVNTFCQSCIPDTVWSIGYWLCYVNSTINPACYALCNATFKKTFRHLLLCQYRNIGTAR
CHRM4 PAM = potentiates acetylcholine response at human M4 receptor | P08173 | CHO-K1 hM4/Gqi5, Fluo-8 calcium fluorescence, ACh EC20; 0% = ACh EC20, 100% = maximal ACh | activation, % at 3 µM | actives 0.4% (n = 360,000);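 active means activation above its plate's cutoff, the mean activation of sample wells plus 3 SD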
M5 PAM = positive allosteric modulators of human muscarinic M5 receptor. P08912. activation, % at 3 µM. actives 0.3% (n = 360,000). CHO-K1 hM5, Fluo-8 calcium, ACh EC20 PAM; 0% = ACh EC20, 100% = ACh EC100;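 active means activation above the run cutoff, the mean activation of all test compounds plus 3 SD, cut at about 18% in these data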
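system = human M5 receptor in CHO-K1 cells | compound = one concentration, 3 µM final (nominal) | schedule = Post-acetylcholine fluorescence recording 140 s | signal = Fluo-8 calcium dye fluorescence, kinetic read | benchmarks = low control EC20 acetylcholine (0%), high control EC100 acetylcholine (100%) | repeats = singlicate, one well per test compound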
CHRM5 antagonist = CHRM5 antagonism in calcium assay; P08912; CHO-hM5 cells, Fluo-8 calcium fluorescence, ACh EC80; inhibition, % at 3 µM; actives 0.59% (n = 360,000); AID 624040;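 active means inhibition above a per-plate cutoff, the mean of that plate's test compounds plus 3 SD, cut at about 27% in these data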;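 further: 0% = acetylcholine EC80 with DMSO and 100% = DMSO without agonist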
CHRM4 agonist = CHRM4 agonism in calcium assay | actives 0.14% (n = 360,000) | AID 624127 | CHO-K1 hM4/Gqi5, Fluo-8 calcium fluorescence; vehicle 0%, full acetylcholine response 100% | P08173 | activation, % at 3 µM;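 active means activation above the run mean over all test wells plus 3 SD, cut at about 32% in these data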;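 further: peak over basal fluorescence ratio per well then scaled between controls; 0% = DMSO wells and 100% = acetylcholine at EC100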
M5 ag = agonists of human muscarinic M5 receptor (CHRM5); CHO-K1 hM5 cells, Fluo-8 calcium fluorescence; 0% DMSO wells, 100% maximal acetylcholine response; activation, % at 3 µM; actives 0.19% (n = 360,000);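 active means activation above the run's mean over test compounds plus 3 SD, cut at about 23% in these data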;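 further: signal is peak over basal fluorescence ratio across the kinetic read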
* marks the source's active call; other numbers are inactive results. Most compounds without a hit are left out; they make up all but 1.9% or so of the library.

SMILES | M4 antag | CHRM4 PAM | M5 PAM | CHRM5 antagonist | CHRM4 agonist | M5 ag
CCC1CCCCN1CCCNC(=O)CSc1nc2nc(C)c(Cc3ccccc3)c(C)n2n1 (stereo not drawn) | 8 | -12 | -7 | 9 | 2 | -8
COc1ccc(Cl)cc1C(=O)Nc1ccc(OCC(=O)N2CCOCC2)cc1 | 6 | 14 | 18* | -2 | 3 | 2
COC(=O)c1c(C)[nH]c(C(=O)CN2C(=O)C3CC=CCC3C2=O)c1C (stereo not drawn) | 0 | 26* | 3 | 3 | 3 | 4
CC(C)Cn1c(-c2csc3c2CCCC3)n[nH]c1=S | 30* | -16 | -23 | 15 | -2 | -8
O=C(NCC1CCCO1)c1ccc2c(=O)n(CC3CCCO3)c(SCC(=O)N3CCCC3)nc2c1 (stereo not drawn) | -2 | -19 | -16 | 14 | 16 | 2
CC(C)C[C@@H](CNC(=O)OC(C)(C)C)NC(=O)c1nc[nH]c1C(=O)N[C@@H](CC(C)C)C(=O)CNC[C@H](CC(C)C)NC(=O)c1nc[nH]c1C(=O)N[C@@H](Cc1c[nH]c2ccccc12)C(=O)OC(C)(C)C | -2 | 10 | 1 | 2 | 0 | 4
Cc1cc(C)c(OCCOCCN2CCNCC2)c(C)c1 | -22 | 2 | 45* | -3 | 2 | -8
O=C(COc1ccc(F)cc1F)NNC(=O)Nc1cccc([N+](=O)[O-])c1 | 1 | 0 | 4 | -3 | 2 | -4
CCOC(=O)c1cnc2c(C)cccc2c1NCCCN1CCOCC1 | -2 | 20* | 2 | 5 | 4 | -2
COc1ccc(NC(=O)Nc2ccc(F)c(Cl)c2)cc1 | 5 | -6 | -17 | 35* | 16 | 4
O=C(Nc1ccc2c(c1)OCO2)C1CCCN1C(=O)Nc1ccccc1 (stereo not drawn) | 5 | 2 | 2 | 0 | 1 | -2
CN(C)Cc1ccccc1CCc1ccccc1 | 31* | -14 | -29 | 30* | 1 | -18
CCN(CC(=O)Nc1ccc(NC(C)=O)cc1)C(=O)CSc1ncnc2sc(C)c(C)c12 | -15 | -2 | -10 | -5 | 9 | -2
Cc1cc(C)n(/N=C/c2ccccc2O)c(=O)c1 | 9 | 10 | 25* | -19 | 1 | 3
[NH-]c1ncnc2c1N=C[N+]2=CC=CCO | 1 | 0 | -5 | 7 | 1 | -2
O=C(CCC1CCCN(C2C3CC4CC(C3)CC2C4)C1)NCc1ccc(F)c(F)c1 (stereo not drawn) | 41* | -20 | 0 | 10 | 0 | -16
O=c1[nH]c2ccccc2c2nc(-c3cccc(S(=O)(=O)N4CCCC4)c3)nn12 | 29* | 19 | -5 | 6 | 1 | -3
COc1ccc(C2CC(=O)C(C=NCCO)=C(O)C2)cc1 (stereo not drawn) | -10 | -3 | 19* | -12 | 1 | 5
CCCN(CCC)Cc1c(C(=O)N/N=C/c2ccoc2)nnn1-c1nonc1N | 2 | 0 | 6 | 3 | 1 | -2
Cc1cc(/C=N/n2cnnc2)c(C)n1-c1ccc(OCc2ccc(Cl)cc2Cl)cc1 | 47* | -12 | -15 | 37* | 3 | -5
CCCCN1C(=O)C(=O)N(CC(=O)Nc2ccc(OC(F)(F)F)cc2)C1=O | -14 | 8 | 8 | 5 | 2 | 1
O=C(C1CCCN(S(=O)(=O)c2cc(Cl)ccc2Cl)C1)N1CCOCC1 (stereo not drawn) | 1 | -7 | 2 | 5 | 1 | -1
CSc1nc(N)nc2c1ncn2CC(=O)N1CCN(Cc2c(C)cc(C)cc2C)CC1 | 7 | -7 | -15 | 32* | 13 | 3
Cc1cc(F)ccc1-c1cc(C(=O)NCc2ccc(C(F)(F)F)cc2)[nH]n1 | -7 | -4 | 1 | 5 | 20 | 33*
OC1(c2cccs2)CN(c2ccc(Cl)cc2)C2=[N+]1CCCS2 (stereo not drawn) | -1 | 2 | 3 | 11 | 1 | -5
SMILES | M4 antag | CHRM4 PAM | M5 PAM | CHRM5 antagonist | CHRM4 agonist | M5 ag
O=C(c1ccc(F)cc1)N1CCN2C(=O)c3ccccc3C12c1ccc(Cl)cc1 (stereo not drawn) | 7 | -14 | -18 | 47* | -1 | -11
CCCCc1nc2sc3c(=O)n(N)cnc3c2c2c1CCCC2 | 2 | -6 | 6 | -6 | 1 | -3
Cc1nc(-c2cccc(NC(=O)c3ccc(Br)o3)c2)cs1 | 1 | -1 | -12 | 27* | 5 | -6
Cc1ccc(C#CC[N+]2(CC#Cc3ccc(C)cc3)CCCCC2)cc1 | 24 | -15 | -19 | 25 | 1 | -11
Cc1cc(C(=O)N/N=C/c2ccc(-c3ccc([N+](=O)[O-])cc3C)o2)n[nH]1 | 0 | 1 | -5 | 10 | 2 | -3
CCOC(=O)N1CCN(C(=O)CCCCn2c(=S)[nH]c3ccsc3c2=O)CC1 | -20 | 19* | 12 | -5 | 0 | 3
CCNC(=O)c1cc2c(c(-c3cccc(-c4cc5ccccc5o4)c3)n1)[C@H](CCO)N(C(=O)NC(C)C)C2 | 29* | -9 | -21 | 26 | 15 | 0
CCOC(=O)c1oc2ccccc2c1NC(=O)C(C)(C)C | -6 | 5 | 5 | 6 | -1 | -1
CCNC(=S)NNC(=O)c1csc2c1CCCC2 | -6 | 20* | 5 | -2 | 2 | 1
O=C1C2C3c4ccccc4C(c4ccccc43)[C@@H]2C(=O)N1c1ccccn1 (stereo partly drawn) | -3 | -6 | -1 | 4 | 1 | -3
Cc1c(N(C)S(=O)(=O)c2cccc(C(=O)NC(C)C)c2)c(=O)n(-c2ccccc2)n1C | 5 | -5 | 6 | -4 | 1 | -1
Nc1nnnn1CC(=O)N/N=C/c1ccccn1 | 1 | -2 | 7 | 8 | 0 | 2
Cc1nn(-c2cc(N3CCNCC3)ccc2[N+](=O)[O-])c(=O)c2ccccc12 | 0 | 2 | 19* | -4 | 1 | -7
O=C(CSc1nc(-c2ccccc2)cc(=O)[nH]1)N1CCOCC1 | -6 | 7 | 1 | 40* | 1 | -4
Fc1ccc(C2CCNCC2COc2ccc3c(c2)OCO3)cc1 (stereo not drawn) | 20 | -19 | -17 | 20 | 12 | 2
CCCCN(C(=O)CCC(=O)Nc1cc(C)on1)C(C(=O)NC1CCCC1)c1ccc(F)cc1 (stereo not drawn) | -3 | -3 | 20* | -13 | 1 | -1
O=C1NC[C@@H](CCCCN2C[C@H](Cc3ccc(O)cc3)N(CC3CCCCC3)C(=O)C2=O)N(Cc2ccccc2)C1=O | -11 | 5 | -3 | 0 | 37* | 7
Cc1ccc(C2=NC3(CCCCC3)N=C2SCC(=O)Nc2ccc3c(c2)OCCO3)cc1 | 0 | 4 | -2 | -3 | -1 | 0
CC1CCCN(CC(=O)N2c3ccccc3Sc3ccccc32)C1 (stereo not drawn) | 33* | -22 | -34 | 30* | -1 | -14
CCN(CC)S(=O)(=O)c1ccc(N2CCOCC2)c(NC(=O)c2cccc3ccccc23)c1 | 30* | -24 | -13 | 14 | 14 | 2
O=C(NCc1ccc(F)cc1)NC(=O)c1ccc(Cl)cc1 | 5 | 6 | -3 | 7 | 1 | -4
